Results reported in ChEMBL document CHEMBL5370536, “Design, synthesis, and biological activity of dual monoamine oxidase A and heat shock protein 90 inhibitors, N-Methylpropargylamine-conjugated 4-isopropylresorcinol for glioblastoma” (Eur J Med Chem, 2023).
pIC50: −log10 of the molar value. Blank lines part the entries; values can stand above or below the compound they belong to. Active and inactive are the calls of the source. The calls are words filed in the database; no cut-off is given here.

Experiments:
U-251 [1] = assay: Downregulation of HER2 expression in human Temozolomide-resistant U-251 cells incubated for 24 hrs by Western blot analysis; format: functional, cell-based; conditions: dose 0.1-3 µM
[2] = target: T1, Amine oxidase [flavin-containing] A (Mus musculus, UniProt Q64133); assay: Inhibition of MAO A in mouse GL26 cells preincubated for 20 mins followed by 14C-labeled 5-hydroxytryptamine addition and measured after 20 mins by scintillation counter analysis; format: cell-based
T1 sequence (Q64133 whole entry): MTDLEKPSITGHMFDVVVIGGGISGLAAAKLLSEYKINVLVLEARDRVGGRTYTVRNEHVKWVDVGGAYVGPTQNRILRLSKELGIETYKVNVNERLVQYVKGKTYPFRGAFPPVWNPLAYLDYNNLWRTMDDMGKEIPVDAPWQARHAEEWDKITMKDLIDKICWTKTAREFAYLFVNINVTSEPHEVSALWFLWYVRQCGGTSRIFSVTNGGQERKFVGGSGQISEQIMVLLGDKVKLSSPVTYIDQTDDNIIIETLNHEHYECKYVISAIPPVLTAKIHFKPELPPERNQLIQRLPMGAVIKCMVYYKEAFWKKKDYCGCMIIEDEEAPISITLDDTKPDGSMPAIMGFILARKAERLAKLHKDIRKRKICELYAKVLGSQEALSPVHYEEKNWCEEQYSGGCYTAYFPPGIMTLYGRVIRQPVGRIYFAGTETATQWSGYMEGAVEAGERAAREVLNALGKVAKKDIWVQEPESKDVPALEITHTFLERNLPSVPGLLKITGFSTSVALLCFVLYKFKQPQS

GL26 [3] = assay: Downregulation of HER2 expression in mouse GL26 cells incubated for 24 hrs by Western blot analysis; format: functional, cell-based; conditions: dose 0.1-3 µM
GL26 [4] = assay: Downregulation of Akt phosphorylation expression at Ser 473 residues in mouse GL26 cells incubated for 24 hrs by Western blot analysis; format: functional, cell-based; conditions: dose 0.1-3 µM
U-251 [5] = assay: Antiproliferative activity against human Temozolomide-resistant U-251 cells assessed as inhibition of cell growth measured after 48 hrs by MTT assay; format: functional, cell-based; conditions: U-251, 48 h
Procedure, shortened: (§1)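 Cells plated at 5×10³ per well 24 h before compound and grown in DMEM with 10% FBS at 37°C, 5% CO₂. After 48 h exposure, the medium was replaced with 0.5 mg/mL MTT for 3 h. Formazan was dissolved in DMSO and read at 570 nm.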

U-251 [6] = assay: Downregulation of Akt phosphorylation expression at Ser 473 residues in human Temozolomide-resistant U-251 cells incubated for 24 hrs by Western blot analysis; format: functional, cell-based; conditions: dose 0.1-3 µM
A 172 = assay: Antiproliferative activity against human A-172 cells assessed as inhibition of cell growth measured after 72 hrs by CCK8 method; format: functional, cell-based; conditions: A 172, 72 h
Procedure, shortened: (§2)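 Cell lines from ATCC or from patient surgical specimens (P1S, P3, P3R), kept in DMEM with 10% FBS and 1% penicillin/streptomycin at 37°C, 5% CO₂. P3R medium also held 50 μM TMZ. Cells were seeded at 2×10³/well 24 h before compound, then exposed 72 h.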

[7] = Antiproliferative activity against human patient-derived, TMZ-resistant and concurrent chemo-radiotherapy (CCRT)-resistant P1S cell assessed as inhibition of cell growth measured after 72 hrs by CCK8 method; format: functional, cell-based; procedure, shortened: as §2
[8] = Antiproliferative activity against mouse GL26 cells assessed as inhibition of cell growth measured after 48 hrs by MTT assay; format: functional, cell-based; conditions: GL26, 48 h; procedure, shortened: as §1
GL26 [9] = assay: Downregulation of IFN-gamma induced PD-L1 expression in mouse GL26 cells incubated for 24 hrs by flow cytometry analysis; format: functional, cell-based
Procedure, shortened: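 GL26 cells at 3.6 × 10⁵ per well were treated at various concentrations with or without 10 ng/mL IFN-γ for 24 h. Cells were stained with goat anti-PD-L1 for 1 h in PBS/0.05% BSA, then FITC donkey anti-goat for 1 h, and read by flow cytometry. MFI was normalised to the secondary-antibody-only isotype control and expressed as an MFI ratio.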

SNB-75 = assay: Growth inhibition of human SNB-75 cells incubated for 48 hrs by SRB assay; format: functional
Procedure, shortened: (§3)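 NCI-60 panel screen: cells seeded at 5000 to 40000 per well according to doubling time, 24 h before drug addition at various concentrations. A time-zero plate was TCA-fixed at drug addition. After 48 h drug exposure, growth was read by sulforhodamine B staining. Percent growth = [(Ti − Tz)/(C − Tz)] × 100, and GI50 is the concentration at which this equals 50.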

SF-539 = assay: Growth inhibition of human SF-539 cells incubated for 48 hrs by SRB assay; format: functional; procedure, shortened: as §3
NCI-H460 = assay: Growth inhibition of human NCI-H460 cells incubated for 48 hrs by SRB assay; format: functional; procedure, shortened: as §3
SF-295 = assay: Growth inhibition of human SF-295 cells incubated for 48 hrs by SRB assay; format: functional; procedure, shortened: as §3
SNB-19 = assay: Growth inhibition of human SNB-19 cells incubated for 48 hrs by SRB assay; format: functional; procedure, shortened: as §3
T98G = assay: Antiproliferative activity against human T98G cells assessed as inhibition of cell growth measured after 72 hrs by CCK8 method; format: functional, cell-based; procedure, shortened: as §2
[10] = Antiproliferative activity against human patient-derived P3 cell assessed as inhibition of cell growth measured after 72 hrs by CCK8 method; format: functional, cell-based; procedure, shortened: as §2
[11] = Antiproliferative activity against human U373 MG cells assessed as inhibition of cell growth measured after 72 hrs by CCK8 method; format: functional, cell-based, U-373MG ATCC; procedure, shortened: as §2
[12] = Antiproliferative activity against human patient-derived TMZ-resistant GBM cells with MGMT negative P3R cell assessed as inhibition of cell growth measured after 72 hrs by CCK8 method; format: functional, cell-based; procedure, shortened: as §2
U-251 [13] = assay: Growth inhibition of human U-251 cells incubated for 48 hrs by SRB assay; format: functional; procedure, shortened: as §3
A549 = assay: Growth inhibition of human A549 cells incubated for 48 hrs by SRB assay; format: functional; procedure, shortened: as §3
RPMI-8226 = assay: Growth inhibition of human RPMI-8226 cells incubated for 48 hrs by SRB assay; format: functional; procedure, shortened: as §3
LN-229 = assay: Antiproliferative activity against human LN-229 cells assessed as inhibition of cell growth measured after 72 hrs by CCK8 method; format: functional, cell-based; conditions: LN-229, 72 h; procedure, shortened: as §2
HL-60 = assay: Growth inhibition of human HL-60 cells incubated for 48 hrs by SRB assay; format: functional; procedure, shortened: as §3
HCT-116 [14] = assay: Growth inhibition of human HCT-116 cells incubated for 48 hrs by SRB assay; format: functional; procedure, shortened: as §3
K562 = assay: Growth inhibition of human K562 cells incubated for 48 hrs by SRB assay; format: functional; procedure, shortened: as §3
GL26 [15] = assay: Upregulation of HSP70 expression in mouse GL26 cells incubated for 24 hrs by Western blot analysis; format: functional, cell-based; conditions: dose 0.1-3 µM
[16] = target: Heat shock protein HSP 90-alpha (Homo sapiens, UniProt P07900); assay: Inhibition of human recombinant HSP90alpha preincubated for 30 mins followed by FITC-GM addition and mesured after 3 hrs by fluorescence polarization assay
HCT-116 [17] = assay: Downregulation of PD-L1 expression in human HCT-116 cells; format: functional, cell-based
Procedure, shortened: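 HCT116 cells at 3 × 10⁵ per well were treated at various concentrations with or without 20 ng/mL IFN-γ for 48 h. Cells were stained with mouse anti-PD-L1 for 1 h in PBS/0.05% BSA, then FITC goat anti-mouse for 1 h. Surface FITC mean fluorescence intensity was measured by flow cytometry.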

U-251 [18] = assay: Upregulation of HSP70 expression in human Temozolomide-resistant U-251 cells incubated for 24 hrs by Western blot analysis; format: functional, cell-based; conditions: dose 0.1-3 µM
SF-268 = assay: Growth inhibition of human SF-268 cells incubated for 48 hrs by SRB assay; format: functional; procedure, shortened: as §3
NCI-H522 = assay: Growth inhibition of human NCI-H522 cells incubated for 48 hrs by SRB assay; format: functional; procedure, shortened: as §3
[19] = Toxicity in C57BL/6J mouse assessed as change in body weight at 25 mg/kg, ip measured after 3 days; format: organism-based; conditions: in vivo, 72 h, time 3 day
Procedure, shortened: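 Male C57BL/6J mice, 8-9 weeks old, given 2 × 10⁵ GL26 cells subcutaneously in the lower back. From day 9, when tumor was visible, dosing was i.p. for 14 days with vehicle, clorgyline 10 mg/kg daily, or test compounds 25 mg/kg daily for the first 3 days then every 3 days. Tumor was measured by caliper, volume = length × width² ÷ 2, and TGI% was taken against the vehicle-group mean. Body weight was tracked.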

U-87 MG = assay: Antiproliferative activity against human U-87 MG cells assessed as inhibition of cell growth measured after 72 hrs by CCK8 method; format: functional, cell-based, U-87MG ATCC; procedure, shortened: as §2
[20] = Antitumor activity against mouse GL26 cells xenografted in C57BL/6J mouse model assessed as tumor growth inhibition at 25 mg/kg, ip administered daily for 3 days followed by every 3 days for 14 days by caliper method relative to control; format: functional; conditions: GL26, 336 h, time 14 day, read-out: TGI
Procedure, shortened: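 Male C57BL/6J mice aged 8-9 weeks received 2 × 10⁵ GL26 cells subcutaneously in the lower back. From day 9 after implantation, once tumours were palpable, 25 mg/kg was given i.p. daily for 3 days and then every 3 days over 14 days. Caliper volume was length × width² ÷ 2. TGI% was taken relative to the mean tumour size of the vehicle group.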

SMILES: CC(C)c1cc(-c2n[nH]c(=O)n2-c2ccc3c(ccn3C)c2)c(O)cc1O [GANETESPIB]
Activity (U-251 [1]): Dose-Dependent Effect
pIC50 [2]: < 5.00
Activity (GL26 [3]): Dose-Dependent Effect
Activity (GL26 [4]): Dose-Dependent Effect
pIC50 (U-251 [5]): < 5.00
Activity (U-251 [6]): Dose-Dependent Effect

SMILES: C#CCN(C)CCCOc1ccc(N(C)C(=O)c2cc(C(C)C)c(O)cc2O)cc1Cl
pIC50 (A 172): 5.48
pIC50 [7]: 6.07
pIC50 [8]: 6.14
Activity (GL26 [9]): Dose-Dependent Effect
Activity (U-251 [1]): Dose-Dependent Effect
pIC50 [2]: 5.75
GI50 (SNB-75): 420 nM
GI50 (SF-539): 320 nM
GI50 (NCI-H460): 40 nM
GI50 (SF-295): 290 nM
GI50 (SNB-19): 440 nM
pIC50 (T98G): 6.34
pIC50 [10]: 5.56
Activity (GL26 [3]): Dose-Dependent Effect
pIC50 [11]: 5.84
Activity (GL26 [4]): Dose-Dependent Effect
pIC50 [12]: 5.60
GI50 (U-251 [13]): 320 nM
GI50 (A549): 190 nM
GI50 (RPMI-8226): 380 nM
pIC50 (LN-229): 6.40
GI50 (HL-60): 40 nM
GI50 (HCT-116 [14]): 80 nM
pIC50 (U-251 [5]): 6.08
GI50 (K562): 70 nM
Activity (GL26 [15]): Dose-Dependent Effect
pIC50 [16]: 7.72
Activity (HCT-116 [17]): Active
Activity (U-251 [18]): Dose-Dependent Effect
GI50 (SF-268): 520 nM
GI50 (NCI-H522): 80 nM
Activity [19]: Toxic
pIC50 (U-87 MG): 6.46
Activity (U-251 [6]): Dose-Dependent Effect
inhibition in vivo at 25 mg/kg [20]: 63.2%

pIC50 [2]: 6.06
SMILES: C#CCN(C)CCCOc1cccc(N(CCC)C(=O)c2cc(C(C)C)c(O)cc2O)c1Cl
